Data: ChEMBL document CHEMBL4052722, “Virtual screening, synthesis and biological evaluation of DNA intercalating antiviral agents” (Bioorg Med Chem Lett, 2017)

What was measured:
[1] = Cytotoxicity against African green monkey CV1 cells assessed as cell viability at 0.1 to 100 uM preincubated for 4 hrs measured after 24 hrs by MTT assay relative to control; type: cell-based, CV-1; conditions: chlorocebus aethiops, read-out: Activity
Outline: (§1)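 CV-1 cells were exposed to test samples at 0.1, 10 and 100 μM. Viability was read by MTT assay.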

[2] = Cytotoxicity against African green monkey CV1 cells assessed as reduction in cell viability preincubated for 4 hrs measured after 24 hrs by MTT assay relative to control; type: cell-based, CV-1; conditions: chlorocebus aethiops; outline: as §1
Bos taurus = species: Bos taurus; assay: Displacement of ethidium bromide from calf thymus DNA by fluorescence binding assay
[3] = test system: Vesicular stomatitis virus; assay: Antiviral activity against Vesicular stomatitis virus at 0.2 to 620 uM after 24 hrs post infection relative to control; type: functional

Row | Compound | viability at 24 h, up to 100 µM [1] | CC50 at 24 h [2] | log Ka (Bos taurus) | Activity [3]
1 | CN1CCN(CC(=O)NN2C(=O)c3cccc4cccc(c34)C2=O)CC1 | 84% | 100 µM | 5.43 | 
2 | CN(C)CCNC(=O)CCCn1c2ccccc2c2nc3ccccc3nc21 | 93% | 100 µM | 5.01 | 
3 | CC1CCN(CC(=O)NN2C(=O)c3cccc4cccc(c34)C2=O)CC1 | 104% | > 100 µM | 5.73 | 
4 | CCCCN(CCO)CCN1C(=O)c2cccc3cccc(c23)C1=O | 70% | > 100 µM |  | 
5 | O=C(CCCn1c2ccccc2c2nc3ccccc3nc21)NCCN1CCOCC1 | 95% | > 100 µM | 4.91 | 
6 | CCN(CCO)CCN1C(=O)c2cccc3cccc(c23)C1=O | 79% | 100 µM |  | 
7 | CCN(CC)CCNC(=O)CCCn1c2ccccc2c2nc3ccccc3nc21 | 88% | 100 µM | 5.25 | 
8 | CN(C)CCCNC(=O)CCCn1c2ccccc2c2nc3ccccc3nc21 | 96% | > 100 µM | 5.09 | 
9 | CN1CCN(CCCn2c3ccccc3c3nc4ccccc4nc32)CC1 |  |  | 6.37 | 39%
10 | CCN(CC)CCN1C(=O)/C(=N\NC(=O)CN2CCC(C)CC2)c2ccccc21 |  |  | 6.47 | 100%
11 | CC1CCN(CCn2c3ccc4ccccc4c3c3nc4ccccc4nc32)CC1 |  |  | 6.83 | 30%
12 | O=C(CN1CCOCC1)N/N=C1/C(=O)Nc2ccc3ccccc3c21 |  |  | 6.76 | 15%
13 | CCN(CC)CCCOC(=O)Cn1c2ccccc2c2nc3ccccc3nc21 |  |  | 5.17 | 0%
14 | O=C(Cn1c2ccccc2c2nc3ccccc3nc21)NCCNCCO |  |  | 5.37 | 70%
15 | CCN(CC)CCn1c2ccc3ccccc3c2c2nc3ccccc3nc21 |  |  | 6.79 | 14%
16 | CCN(CC)CCCNC(=O)CCCCCN1C(=O)c2cccc3cccc(c23)C1=O |  |  | 6.81 | 50%
17 | CCN(CC)CCCOC(=O)CCCn1c2ccccc2c2nc3ccccc3nc21 |  |  | 5.29 | 0%
18 | O=C(CCCN1C(=O)c2cccc3cccc(c23)C1=O)NCCCN1CCOCC1 |  |  | 5.07 | 30%
19 | CCCN(CCC)CCn1c2ccc3ccccc3c2c2nc3ccccc3nc21 |  |  | 6.91 | 16%
20 | c1ccc2nc3c(nc2c1)c1ccccc1n3CCN1CCCC1 |  |  | 6.05 | 85%
21 | CN1CCN(CC(=O)N/N=C2\C(=O)Nc3ccccc32)CC1 |  |  | 5.43 | 80%
22 | CN(C)CCCNC(=O)CCCCCN1C(=O)c2cccc3cccc(c23)C1=O |  |  | 6.1 | 100%
23 | CC1CCN(CCCCn2c3ccccc3c3nc4ccccc4nc32)CC1 |  |  | 5.8 | 20%

Row | Compound | viability at 24 h, up to 100 µM [1] | CC50 at 24 h [2] | log Ka (Bos taurus) | Activity [3]
24 | c1ccc2nc3c(nc2c1)c1ccccc1n3CCOCCN1CCOCC1 |  |  | 5.32 | 50%
25 | CC1CCCCN1CCCn1c2ccccc2c2nc3ccccc3nc21 (stereo not given) |  |  | 6.28 | 56%
26 | CN(CCO)CCN1C(=O)c2cccc3cccc(c23)C1=O | 88% | > 100 µM |  | 
27 | CCN(CC)CCn1c2ccccc2c2nc3ccccc3nc21 |  |  | 6.07 | 90%
28 | c1ccc2nc3c(nc2c1)c1ccccc1n3CCCCN1CCCCC1 |  |  | 5.93 | 11%
29 | O=C(CN1CCCCCC1)N/N=C1/C(=O)Nc2ccc3ccccc3c21 |  |  | 6.52 | 20%
30 | c1ccc2nc3c(nc2c1)c1ccccc1n3CCCCCCN1CCOCC1 |  |  | 5.73 | 6%
31 | CN1CCN(CCN2C(=O)c3cccc4cccc(c34)C2=O)CC1 | 65% | 100 µM |  | 
32 | O=C(CCCN1C(=O)c2cccc3cccc(c23)C1=O)NCCN1CCOCC1 |  |  | 5.87 | 5%
33 | O=C(CN1CCCC1)N/N=C1/C(=O)Nc2ccc3ccccc3c21 |  |  | 6.44 | 10%
34 | OCCNCCn1c2ccccc2c2nc3ccccc3nc21 |  |  | 6.31 | 80%
35 | c1ccc2nc3c(nc2c1)c1ccccc1n3CCCN1CCOCC1 |  |  | 6.09 | 25%
36 | CCN(CC)CCOCCn1c2ccccc2c2nc3ccccc3nc21 |  |  | 5.26 | 56%
37 | c1ccc2nc3c(nc2c1)c1ccccc1n3CCNCCN1CCOCC1 |  |  | 6.17 | 40%
38 | CN(C)CCOC(=O)Cn1c2ccccc2c2nc3ccccc3nc21 |  |  | 5.46 | 0%
39 | O=C(CCCn1c2ccccc2c2nc3ccccc3nc21)OCCCN1CCOCC1 |  |  | 5.35 | 100%
40 | CC1CCCCN1CCCCn1c2ccccc2c2nc3ccccc3nc21 (stereo not given) |  |  | 5.6 | 26%
41 | CC1CCCCN1CCn1c2ccccc2c2nc3ccccc3nc21 (stereo not given) |  |  | 5.19 | 90%
42 | c1ccc2nc3c(nc2c1)c1ccccc1n3CCOCCN1CCCCC1 |  |  | 5.19 | 51%
43 | CCN(CC)CCNC(=O)CCN1C(=O)c2cccc3cccc(c23)C1=O |  |  | 5.85 | 20%
44 | CCN(CC)CCCNC(=O)CCCN1C(=O)c2cccc3cccc(c23)C1=O |  |  | 6.21 | 15%
45 | COC(=O)CN1CCN(CCN2C(=O)c3cccc4cccc(c34)C2=O)CC1 | 78% | > 100 µM |  | 
46 | c1ccc2nc3c(nc2c1)c1ccccc1n3CCN1CCCCCC1 |  |  | 6.16 | 90%

Row | Compound | viability at 24 h, up to 100 µM [1] | CC50 at 24 h [2] | log Ka (Bos taurus) | Activity [3]
47 | c1ccc2nc3c(nc2c1)c1ccccc1n3CCCCCN1CCOCC1 |  |  | 5.73 | 77%
48 | O=C(CN1CCCCC1)N/N=C1/C(=O)Nc2ccc3ccccc3c21 |  |  | 6.21 | 10%
49 | O=C(CCN1C(=O)c2cccc3cccc(c23)C1=O)NCCN1CCOCC1 |  |  | 5.78 | 5%
50 | CN(C)CCCn1c2ccccc2c2nc3ccccc3nc21 |  |  | 6.01 | 23%
51 | c1ccc2c(c1)ccc1c2c2nc3ccccc3nc2n1CCN1CCOCC1 |  |  | 6.94 | 10%
52 | CN(C)CCCCCn1c2ccccc2c2nc3ccccc3nc21 |  |  | 5.66 | 68%
53 | CN(C)CCCOC(=O)CCCn1c2ccccc2c2nc3ccccc3nc21 |  |  | 5.32 | 100%
54 | CCN(CC)CCn1c2ccc(OC)cc2c2nc3ccccc3nc21 | 60% | 100 µM |  | 
55 | CN(C)CCCCCCn1c2ccccc2c2nc3ccccc3nc21 |  |  | 5.81 | 82%
56 | CC(O)N(C)CCn1c2ccccc2c2nc3ccccc3nc21 (stereo not given) | 78% | 100 µM |  | 
57 | CN(C)CCCCn1c2ccccc2c2nc3ccccc3nc21 |  |  | 5.61 | 30%
58 | O=C(CCCn1c2ccccc2c2nc3ccccc3nc21)OCCN1CCCCC1 |  |  | 5.57 | 25%
59 | CN(C)CCOCCn1c2ccccc2c2nc3ccccc3nc21 |  |  | 5.59 | 32%
60 | CCN(CC)CCOC(=O)CCCn1c2ccccc2c2nc3ccccc3nc21 |  |  | 5.45 | 0%
61 | CCCN(CCC)CCn1c2ccccc2c2nc3ccccc3nc21 |  |  | 6.09 | 90%
62 | Cc1ccc2c(c1)c1nc3ccccc3nc1n2CCN1CCN(C)CC1 | 87% | 100 µM |  | 
63 | CC1CCN(CCn2c3ccccc3c3nc4ccccc4nc32)CC1 |  |  | 5.98 | 90%
64 | O=C(Cn1c2ccccc2c2nc3ccccc3nc21)OCCN1CCOCC1 |  |  | 5.18 | 45%
65 | O=C(Cn1c2ccccc2c2nc3ccccc3nc21)NCCCNCCO |  |  | 5.06 | 72%
66 | CCN(CC)CC(=O)N/N=C1/C(=O)Nc2ccc3ccccc3c21 |  |  | 6.3 | 30%
67 | COC(=O)CN(C)CCCN1C(=O)c2cccc3cccc(c23)C1=O | 90% | > 100 µM |  | 
